The test system of data set [1] is Staphylococcus aureus. Nature of the data set: Bactericidal activity against Staphylococcus aureus RN4220 ATCC 35556 in stationary-phase assessed as reduction in bacterial burden at 4 times MIC99 after 2 to 6 hrs by time-kill assay. It counts as functional, organism-based. In short, it runs like this: (§1)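 Overnight cultures washed and resuspended in PBS, then diluted 100-fold into LB (exponential-phase model) or into 1% PBS (stationary-phase model). Test agent added at 4× MIC99. Incubated at 37 °C with shaking at 200 rpm. CFU counted on LB agar at 0, 2, 4 and 6 h.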

Data set [2] has as its system Pseudomonas aeruginosa. Nature of the data set: Antibacterial activity against Pseudomonas aeruginosa PAO1 ATCC 47085 at 0.5 times MIC99 after 24 hrs by checkerboard assay in presence of norfloxacin. The data set is classed as functional. In short, it runs like this: (§2)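 Checkerboard assay: compound serially diluted along one axis of a 96-well plate and antibiotic along the other, in LB. Each well inoculated with 2 × 10⁴ CFU and incubated 24 h at 37 °C. ΣFIC = FIC A + FIC B, where each FIC is the combination MIC99 divided by the MIC99 of that drug alone.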

Data set [3] relates to Pseudomonas aeruginosa. Nature of the data set: Antibacterial activity against Pseudomonas aeruginosa PAO1 ATCC 47085 assessed as increase in outer membrane permeability at 1 to 4 times MIC99 by fluorescent probe 1-N-phenylnaphthylamine based fluorescence assay. The data set is classed as functional, organism-based. In short, it runs like this: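 PAO1 cells harvested at OD600 ~0.5, washed, and resuspended in 5 mM HEPES pH 7.2 with 10 μM NPN (final) and 10 mM sodium azide (final). Held 30 min at room temperature in the dark. Compound added at 4× or 1× MIC99 and NPN fluorescence recorded continuously (ex 350/em 420 nm). Gentamicin at 4× MIC99 as positive control. Three independent experiments.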

Data set [4] deals with Staphylococcus aureus. In words: Antibacterial activity against methicillin-resistant Staphylococcus aureus clinical isolate 10082B SPA type 1 after 24 hrs by microbroth dilution method. It counts as functional. In short, it runs like this:
(§3)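 MRSA isolates from ICU surfaces, stored at −80 °C and grown in Mueller-Hinton broth. Overnight cultures diluted and added to serially diluted compound at ~10⁵ CFU/mL, broth microdilution. Plates incubated 24 h at 37 °C, growth read as absorbance at 620 nm. MIC99 taken as the lowest concentration giving complete growth inhibition.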
A general note: Dilution methods test growth across graded concentrations, often in twofold steps.

The test system of data set [5] is Pseudomonas aeruginosa. In words: Bactericidal activity against Pseudomonas aeruginosa PAO1 ATCC 47085 assessed as reduction in bacterial burden at 4 times MIC99. The data set is classed as functional.
A short description of data set [6]: Toxicity in adult L4/juvenile L1 stages of Caenorhabditis elegans N2 assessed as survival at 64 ug/ml incubated for 96 hrs measured every 12 hrs. The data set is classed as organism-based. The note with it: in vivo. In short, it runs like this: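 C. elegans N2 kept on NGM agar at 22 °C. Compound mixed into molten NGM agar at 64 μg/mL. L4 adults, L1 juveniles and synchronized eggs transferred onto test plates and held at 22 °C for 96 h. Death, development and egg production checked every 12 h.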

Data set [7] has as its system Pseudomonas aeruginosa. In words: Antibacterial activity against Pseudomonas aeruginosa PAO1 ATCC 47085 at 0.5 times MIC99 after 24 hrs by checkerboard assay in presence of kanamycin. The data set is classed as functional. In short, it runs like this:
as §2

In data set [8] the test system is Pseudomonas aeruginosa. In words: Potentiation of kanamycin-induced antibacterial activity against Pseudomonas aeruginosa PAO1 ATCC 47085 assessed as kanamycin MIC at 0.5 times MIC99 after 24 hrs by checkerboard assay (reference value: 64 ug/ml). It counts as functional. The settings on record: PAO1 ATCC 47085, 24 h. In short, it runs like this: as §2
Data set [9] is described as follows: Selectivity index, ratio of CC50 for HEK293T/17 cells to MIC99 for Escherichia coli ANS1. In short, it runs like this: (§4)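 CC50: HEK293T/17 or A549 cells seeded at 10⁴ per well in DMEM with 10% FBS at 37 °C, 5% CO2. After 24 h, wells PBS-washed and serially diluted compound applied for 48 h, with viability read by MTS and CC50 taken by nonlinear regression. MIC99 by CLSI broth microdilution, overnight at 37 °C without shaking, from three independent tests. SI = CC50/MIC99.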

A short description of data set [10]: Hemolytic activity in human RBC after 1 hr. It counts as ADME, cell-based, Erythrocyte. The settings on record: red blood cells. In short, it runs like this: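 Human red blood cells, stored at 4 °C, added to serially diluted compound and incubated 1 h at 37 °C without shaking. Plates centrifuged and supernatant absorbance read at 540 nm. Triton X-100 as positive control. HC50 is the concentration lysing 50% of cells.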

The test system of the next data set is Escherichia coli. In words: Antibacterial activity against Escherichia coli ANS1 incubated overnight by microbroth dilution method. The data set is classed as functional. In short, it runs like this: (§5)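 Bacteria grown in LB medium. CLSI microbroth dilution in 96-well plates, overnight at 37 °C without shaking. MIC99 taken as the lowest concentration giving complete growth inhibition. Three independent determinations, reported as mean ± SD.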

The test system of data set [11] is Pseudomonas aeruginosa. In words: Bactericidal activity against Pseudomonas aeruginosa PAO1 ATCC 47085 in exponential-phase assessed as reduction in bacterial burden at 4 times MIC99 upto 6 hrs by time-kill assay. It counts as functional. In short, it runs like this: as §1
Data set [12] deals with Caenorhabditis elegans. Nature of the data set: Toxicity in adult L4/juvenile L1 stages of Caenorhabditis elegans N2 assessed as deleterious effect on genotype at 64 ug/ml incubated for 96 hrs measured every 12 hrs. The note with it: in vivo. It counts as organism-based.
Data set [13] has as its system Pseudomonas aeruginosa. Nature of the data set: Antibacterial activity against Pseudomonas aeruginosa PAO1 ATCC 47085 incubated overnight by microbroth dilution method. The data set is classed as functional. In short, it runs like this:
as §5

Data set [14] has as its system Caenorhabditis elegans. Nature of the data set: Toxicity in adult L4/juvenile L1 stages of Caenorhabditis elegans N2 assessed as effect on viable eggs production at 64 ug/ml incubated for 96 hrs measured every 12 hrs. It counts as organism-based. The settings on record: in vivo. In short, it runs like this:
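C. elegans N2 maintained on NGM agar at 22 °C. Compound mixed into molten NGM agar at 64 μg/mL. L4 adults, L1 juveniles and synchronized eggs transferred onto test plates and kept 96 h at 22 °C. Checked every 12 h for death, development and egg production. Gentamicin and […] as controls.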

Data set [15] deals with Pseudomonas aeruginosa. In words: Antibacterial activity against Pseudomonas aeruginosa PAO1 ATCC 47085 at 0.5 times MIC99 after 24 hrs by checkerboard assay in presence of ampicillin. It counts as functional. In short, it runs like this: as §2
Data set [16] can be described thus: Cytotoxicity against human A549 cells after 48 hrs by MTS conversion assay. The data set is classed as cell-based. In short, it runs like this:
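HEK293T/17 and A549 cells maintained in DMEM with 10% FBS at 37 °C, 5% CO2. Seeded at 10⁴ cells per well; after 24 h, washed with PBS and exposed to serially diluted compound for 48 h. Viability read by MTS conversion. CC50 obtained by nonlinear regression.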
(Formazan colour is commonly taken as a measure of viable cells.)

The subject of data set [17] is Staphylococcus aureus. In words: Antibacterial activity against methicillin-resistant Staphylococcus aureus clinical isolate 20225B SPA type 15 after 24 hrs by microbroth dilution method. The data set is classed as functional. In short, it runs like this: as §3
For data set [18], the system named is Pseudomonas aeruginosa. In words: Antibiofilm activity against Pseudomonas aeruginosa PAO1 ATCC 47085 at 64 ug/ml after 24 hrs by crystal violet staining-based spectrophotometry. It counts as functional, organism-based. In short, it runs like this:
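PAO1 grown 2 h in LB at 37 °C with shaking, then diluted 1:1000 in 10% LB-PBS to 3 × 10⁵ CFU/mL and mixed with serially diluted compound. Biofilms grown on peg lids 24 h at 37 °C, static. Pegs washed, stained with 0.1% crystal violet for 15 min, dye eluted in 95% ethanol and read at 600 nm. Control was 10% LB-PBS.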

A short description of data set [19]: Selectivity index, ratio of CC50 for HEK293T/17 cells to MIC99 for Pseudomonas aeruginosa PAO1 ATCC 47085. The data set is classed as toxicity, cell-based. The note with it: human, read-out: Selectivity Index. In short, it runs like this: as §4
For data set [20], the system named is Staphylococcus aureus. Nature of the data set: Antibacterial activity against Staphylococcus aureus RN4220 ATCC 35556 incubated overnight by microbroth dilution method. The data set is classed as functional. In short, it runs like this:
as §5

Data set [21] deals with Staphylococcus aureus. In words: Antibacterial activity against Staphylococcus aureus RN4220 ATCC 35556 at 0.5 times MIC99 after 24 hrs by checkerboard assay in presence of ampicillin. It counts as functional. In short, it runs like this: as §2

SMILES strings stand for the structures. The source made the active and inactive calls. The calls are words filed in the database; no cut-off is given here.

For orientation: MIC99 means an inhibitory concentration at the 99% level, which refers to growth in some studies and to a panel of isolates in others. The term HC50 denotes the concentration giving 50% haemolysis. By CC50 is commonly meant the concentration giving 50% cytotoxicity. A lower CC50 goes with greater toxicity to the cells. Regarding `Cl.Cl.S=C(NCCCNCCCCCNCCCNC(=S)NCC(c1ccccc1)c1ccccc1)NCC(c1ccccc1)c1ccccc1`, the outcome with Staphylococcus aureus [1], with Pseudomonas aeruginosa [3] and in the data set with Pseudomonas aeruginosa [18] was Active. The “fractional inhibitory concentration index (FICI)” value with Pseudomonas aeruginosa [2] amounted to 0.75; in the data set with Pseudomonas aeruginosa [7] it was 0.75; in the data set with Pseudomonas aeruginosa [15], 2; in the data set with Staphylococcus aureus [21], 0.75. For the same compound, the MIC99 in the data set with Staphylococcus aureus [4] is 1 µg/mL; in the data set with Pseudomonas aeruginosa [8], 8 µg/mL; against Escherichia coli, 2 µg/mL; against Pseudomonas aeruginosa [13] it was 8 µg/mL; with Staphylococcus aureus [17] it was 1 µg/mL; with Staphylococcus aureus [20], 2 µg/mL. Also, the Activity was above 2 deltalog10CFU/ml in the data set with Pseudomonas aeruginosa [5], 4 deltalog10CFU/ml in the data set with Pseudomonas aeruginosa [11], “Non-toxic” with Caenorhabditis elegans [12] and “Non-toxic” in the data set on Caenorhabditis elegans [14]. The survival at 96 h, 64 ug/ml in data set [6] came to 100%. The “Selectivity Index” value in [9] was 16. The same compound registered a 50% haemolytic concentration (HC50) at 1 h in data set [10] of 64 µg/mL. In data set [16], this compound yielded a CC50 at 48 h of 64 µg/mL. The selectivity ratio in data set [19] was 4.

Source of the values: ChEMBL document CHEMBL3804769, “Antibacterial Diamines Targeting Bacterial Membranes” (J Med Chem, 2016).
